Values after ≈ are worked out from the molar mass of the structure shown.
Tests used:
Format in all cases: functional
[1] = test system: Bacillus subtilis; experiment: Antimicrobial activity against Bacillus subtilis ATCC 6633 after 24 hrs; details: for MIC: Bacillus subtilis, ATCC 6633, 24 h
Summary of the method: (§1)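 MIC by twofold serial dilution in Mueller-Hinton broth (MHB); MHB also used to dilute the bacterial suspension. Wells held 10^3 cfu/ml bacteria after inoculation. Controls: 80% DMSO, 20% EtOH, methanol, DMSO, PBS, organism alone and medium alone. Triplicate in each run. MIC taken as the lowest concentration completely inhibiting macroscopic growth.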

[2] = test system: Klebsiella pneumoniae; experiment: Antimicrobial activity against Klebsiella pneumoniae RSHM 574 after 24 hrs; details: RSHM 574, 24 h; summary of the method: as §1
[3] = test system: Staphylococcus aureus; experiment: Antimicrobial activity against Staphylococcus aureus ATCC 25923 after 24 hrs; details: ATCC 25923, 24 h
Summary of the method: (§2)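 Twofold serial broth dilution in Mueller-Hinton broth. MHB was used both to dilute the bacterial suspension and for the twofold compound dilutions, giving 10^3 cfu/ml bacteria per well after inoculation. Solvent, medium and organism-only wells served as controls. Each organism was run in triplicate.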

[4] = test system: Candida albicans; experiment: Antimicrobial activity against multidrug-resistant Candida albicans isolates after 24 to 48 hrs
Summary of the method: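 Yeast broth microdilution following CLSI M27-A, with Sabouraud dextrose medium noted for antifungal assays. Fresh cultures at McFarland 0.5 (10^6 cfu/ml) were diluted to 10^4 cfu/ml and inoculated into twofold compound dilutions. Trays were incubated at 35 °C in a humid chamber and read at 48 h, in triplicate. MIC was the lowest concentration giving complete macroscopic growth inhibition.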

[5] = test system: Escherichia coli; experiment: Antimicrobial activity against multidrug-resistant Escherichia coli after 24 hrs; summary of the method: as §2
[6] = test system: Candida albicans; experiment: Antimicrobial activity against Candida albicans ATCC 10231 after 24 to 48 hrs
Summary of the method: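 Twofold serial dilution following CLSI M27-A. Yeast suspension made at 10^4 cfu/ml by diluting a fresh culture at McFarland 0.5 (10^6 cfu/ml). Inoculated into the diluted compound, incubated at 35 °C in a humid chamber, read after 48 h. Triplicate in each run. MIC is the lowest concentration completely inhibiting macroscopic growth.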

[7] = test system: Escherichia coli; experiment: Antimicrobial activity against Escherichia coli ATCC 25922 after 24 hrs; details: ATCC 25922, 24 h; summary of the method: as §1
[8] = test system: Klebsiella pneumoniae; experiment: Antimicrobial activity against multidrug-resistant Klebsiella pneumoniae after 24 hrs; summary of the method: as §2
[9] = test system: Pseudomonas aeruginosa; experiment: Antimicrobial activity against Pseudomonas aeruginosa ATCC […] after 24 hrs; summary of the method: as §1
[10] = test system: Staphylococcus aureus; experiment: Antimicrobial activity against multidrug-resistant Staphylococcus aureus after 24 hrs; summary of the method: as §2
[11] = test system: Bacillus subtilis; experiment: Antimicrobial activity against ceftriazone-resistant Bacillus subtilis after 24 hrs; summary of the method: as §2

Compound: CC(C)(C)c1ccc(-c2nc3ccc(N)cc3o2)cc1
- log(1/C) [1]: 4.027
- MIC [1]: 25 µg/mL (≈ 93.9 µM)
- MIC [2]: 50 µg/mL (≈ 188 µM)
- MIC [3]: 100 µg/mL (≈ 375 µM)
- MIC [4]: 50 µg/mL (≈ 188 µM)
- MIC [5]: 100 µg/mL (≈ 375 µM)
- MIC [6]: 50 µg/mL (≈ 188 µM)
- MIC [7]: 50 µg/mL (≈ 188 µM)
- MIC [8]: 100 µg/mL (≈ 375 µM)
- MIC [9]: 25 µg/mL (≈ 93.9 µM)
- MIC [10]: 100 µg/mL (≈ 375 µM)
- MIC [11]: 25 µg/mL (≈ 93.9 µM)

Compound: Cc1ccc2oc(-c3ccc(Cl)cc3)nc2c1
- log(1/C) [1]: 4.29
- MIC [1]: 12.5 µg/mL (≈ 51.3 µM)

Compound: Cc1ccc2oc(-c3ccc(Br)cc3)nc2c1
- log(1/C) [1]: 4.363
- MIC [1]: 12.5 µg/mL (≈ 43.4 µM)

Compound: Cc1ccc2oc(-c3ccccc3)nc2c1
- log(1/C) [1]: 4.224
- MIC [1]: 12.5 µg/mL (≈ 59.7 µM)

Compound: CCc1ccc(-c2nc3cc(N)ccc3o2)cc1
- log(1/C) [1]: 4.28
- MIC [1]: 12.5 µg/mL (≈ 52.5 µM)
- MIC [2]: 50 µg/mL (≈ 210 µM)
- MIC [3]: 25 µg/mL (≈ 105 µM)
- MIC [4]: 50 µg/mL (≈ 210 µM)
- MIC [5]: 100 µg/mL (≈ 420 µM)
- MIC [6]: 50 µg/mL (≈ 210 µM)
- MIC [7]: 50 µg/mL (≈ 210 µM)
- MIC [8]: 100 µg/mL (≈ 420 µM)
- MIC [9]: 50 µg/mL (≈ 210 µM)
- MIC [10]: 100 µg/mL (≈ 420 µM)
- MIC [11]: 50 µg/mL (≈ 210 µM)

Compound: Nc1ccc2oc(-c3ccc(F)cc3)nc2c1
- log(1/C) [1]: 3.96
- MIC [1]: 25 µg/mL (≈ 110 µM)
- MIC [2]: 50 µg/mL (≈ 219 µM)
- MIC [3]: 50 µg/mL (≈ 219 µM)
- MIC [4]: 50 µg/mL (≈ 219 µM)
- MIC [5]: 100 µg/mL (≈ 438 µM)
- MIC [6]: 50 µg/mL (≈ 219 µM)
- MIC [7]: 50 µg/mL (≈ 219 µM)
- MIC [8]: 100 µg/mL (≈ 438 µM)
- MIC [9]: 50 µg/mL (≈ 219 µM)
- MIC [10]: 100 µg/mL (≈ 438 µM)
- MIC [11]: 50 µg/mL (≈ 219 µM)

Compound: CC(C)(C)c1ccc(-c2nc3ccc([N+](=O)[O-])cc3o2)cc1
- log(1/C) [1]: 3.773
- MIC [1]: 50 µg/mL (≈ 169 µM)
- MIC [2]: 50 µg/mL (≈ 169 µM)
- MIC [3]: 100 µg/mL (≈ 337 µM)
- MIC [4]: 100 µg/mL (≈ 337 µM)
- MIC [5]: 100 µg/mL (≈ 337 µM)
- MIC [6]: 50 µg/mL (≈ 169 µM)
- MIC [7]: 50 µg/mL (≈ 169 µM)
- MIC [8]: 100 µg/mL (≈ 337 µM)
- MIC [9]: 50 µg/mL (≈ 169 µM)
- MIC [10]: 100 µg/mL (≈ 337 µM)
- MIC [11]: 100 µg/mL (≈ 337 µM)

Compound: Nc1ccc2nc(Cc3ccc(F)cc3)oc2c1
- log(1/C) [1]: 3.685
- MIC [1]: 50 µg/mL (≈ 206 µM)
- MIC [2]: 50 µg/mL (≈ 206 µM)
- MIC [3]: 100 µg/mL (≈ 413 µM)
- MIC [4]: 50 µg/mL (≈ 206 µM)
- MIC [5]: 50 µg/mL (≈ 206 µM)
- MIC [6]: 50 µg/mL (≈ 206 µM)
- MIC [7]: 50 µg/mL (≈ 206 µM)
- MIC [8]: 100 µg/mL (≈ 413 µM)
- MIC [9]: 25 µg/mL (≈ 103 µM)
- MIC [10]: 100 µg/mL (≈ 413 µM)
- MIC [11]: 50 µg/mL (≈ 206 µM)

Compound: COc1ccc(-c2nc3cc(C)ccc3o2)c(OC)c1
- log(1/C) [1]: 4.032

Compound: C[C@@H]1[C@H](O)[C@@H](C)/C=C/C=C/C=C/C=C/C=C/C=C/C=C/[C@H](O[C@@H]2O[C@H](C)[C@@H](O)[C@H](N)[C@@H]2O)C[C@@H]2O[C@](O)(C[C@@H](O)C[C@@H](O)[C@H](O)CC[C@@H](O)C[C@@H](O)CC(=O)O[C@H]1C)C[C@H](O)[C@H]2C(=O)O [AMPHOTERICIN B]
- MIC [4]: 1 µg/mL (≈ 1.08 µM)
- MIC [6]: 1 µg/mL (≈ 1.08 µM)

Compound: COc1ccccc1-c1nc2cc(C)ccc2o1
- log(1/C) [1]: 3.981
- MIC [1]: 25 µg/mL (≈ 104 µM)

Compound: Cc1ccc2nc(-c3ccc(Cl)cc3)oc2c1
- log(1/C) [1]: 4.29
- MIC [1]: 12.5 µg/mL (≈ 51.3 µM)

Compound: Cc1ccc2nc(-c3ccc(Cl)cc3Cl)oc2c1
- log(1/C) [1]: 4.046
- MIC [1]: 25 µg/mL (≈ 89.9 µM)

Compound: Cc1ccc2oc(-c3ccccc3[N+](=O)[O-])nc2c1
- log(1/C) [1]: 4.007
- MIC [1]: 25 µg/mL (≈ 98.3 µM)

Compound: COc1ccc(-c2nc3ccc(C)cc3o2)c(OC)c1
- log(1/C) [1]: 4.032

Compound: CC1(C)S[C@@H]2[C@H](NC(=O)[C@H](N)c3ccccc3)C(=O)N2[C@H]1C(=O)O.O.O.O [AMPICILLIN TRIHYDRATE]
- MIC [1]: 0.25 µg/mL
- MIC [2]: 2 µg/mL
- MIC [3]: 0.03 µg/mL
- MIC [5]: 256 µg/mL
- MIC [7]: 8 µg/mL
- MIC [8]: 256 µg/mL
- MIC [9]: 4100 µg/mL
- MIC [10]: 2 µg/mL
- MIC [11]: 8 µg/mL

Compound: Cc1ccc(-c2nc3ccc(C)cc3o2)c(C)c1
- log(1/C) [1]: 3.676
- MIC [1]: 50 µg/mL (≈ 211 µM)

Compound: Cc1ccc2oc(-c3ccccc3Cl)nc2c1
- log(1/C) [1]: 3.989
- MIC [1]: 25 µg/mL (≈ 103 µM)

Compound: Cc1ccc2oc(-c3ccc(Cl)cc3Cl)nc2c1
- log(1/C) [1]: 4.046
- MIC [1]: 25 µg/mL (≈ 89.9 µM)

Compound: Cc1ccc2nc(-c3ccccc3Cl)oc2c1
- log(1/C) [1]: 3.989

From ChEMBL document CHEMBL1138547, “Synthesis, biological evaluation and 2D-QSAR analysis of benzoxazoles as antimicrobial agents” (2009)
